The term IC50 denotes the concentration needed to halve the response being measured.

One data set relates to Plasmodium falciparum. The experiment in a line: Antiplasmodial activity against ring-stage of chloroquine-resistant/mefloquine-sensitive Plasmodium falciparum W2 assessed as parasite growth inhibition after 48 hrs by YOYO-1 dye-based flow cytometric method. Type of data set: functional, organism-based. To be noted: W2, 48 h. The method in brief: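 Parasites grown in RPMI-1640 with 10% human serum and synchronized with 5% D-sorbitol. Ring-stage cultures exposed 48 h to graded compound levels (DMSO ≤0.1%), then fixed 48 h in 1% formaldehyde/PBS pH 7.4 at room temperature. Stained with 1 nM YOYO-1 in 0.1% Triton X-100/PBS; parasitemia by flow cytometry. IC50 from non-linear fit of % control parasitemia, duplicate experiments.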
On the technique in general: Flow cytometry measures light scatter and fluorescence of single cells or particles in a stream.

The test system of the next data set is J774. Description: Cytotoxicity against mouse J774 cells assessed as decrease in cell survival after 24 hrs by fluorimetric method. Type of data set: cell-based. To be noted: J774, 24 h. The method in brief: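 J774 murine macrophages grown in DMEM with 10% de-complemented fetal calf serum under 5% CO2. Fluorescence read at 540 nm excitation and 590 nm emission. Percent survival is compound-well fluorescence divided by that of control wells with cells in a DMSO dilution series (1% to 0.03125% v/v).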

Data set [1] is described as follows: Selectivity index, ratio of IC50 for mouse J774 cells to IC50 for ring-stage of chloroquine-resistant/mefloquine-sensitive Plasmodium falciparum W2. Type of data set: toxicity. To be noted: read-out: Ratio IC50.

Turning to `O=C1c2cccc(F)c2C(=O)N1CCNc1ccnc2cc(Cl)ccc12`, the half-inhibitory concentration (IC50) with Plasmodium falciparum stood at 4730 nM. `O=C1c2ccc(F)cc2C(=O)N1CCCCCCNc1ccnc2cc(Cl)ccc12`: the half-inhibitory concentration (IC50) worked out at 15200 nM with J774 and 120 nM in the data set on Plasmodium falciparum. The selectivity ratio in data set [1] stood at 126. `O=C1c2ccc(F)cc2C(=O)N1CCCCCCCCNc1ccnc2cc(Cl)ccc12`: the concentration for half-maximal inhibition (IC50) with Plasmodium falciparum came out at 170 nM. Still for that read-out and setting: the same measure for `O=C1c2cccc(F)c2C(=O)N1CCCCNc1ccnc2cc(Cl)ccc12`: 640 nM.

`O=C1c2cccc([N+](=O)[O-])c2C(=O)N1CCNc1ccnc2cc(Cl)ccc12`: in the data set on Plasmodium falciparum, the IC50 came out at 7550 nM. `O=C1c2ccccc2C(=O)N1CCCCCCCCNc1ccnc2cc(Cl)ccc12`: the IC50 in the data set on Plasmodium falciparum worked out at 140 nM.

Take `O=C1c2cccc([N+](=O)[O-])c2C(=O)N1CCCCCCNc1ccnc2cc(Cl)ccc12`: the IC50 in the data set with Plasmodium falciparum came to 150 nM. Same read-out and setting: with `C[C@@H]1CC[C@H]2[C@@H](C)C(=O)O[C@@H]3O[C@@]4(C)CC[C@@H]1[C@]32OO4` [ARTEMISININ] the figure was 7 nM; with `O=C1c2c(Cl)c(Cl)c(Cl)c(Cl)c2C(=O)N1CCCCCCNc1ccnc2cc(Cl)ccc12`, 460 nM. The same measure, in the same setting: the same measure for `O=C1c2c(Cl)c(Cl)c(Cl)c(Cl)c2C(=O)N1CCCCNc1ccnc2cc(Cl)ccc12`: 270 nM; for `O=C1c2ccccc2C(=O)N1CCNc1ccnc2cc(Cl)ccc12`: 1110 nM; for `O=C1c2ccccc2C(=O)N1CCCCNc1ccnc2cc(Cl)ccc12`: 370 nM.

On to `O=C1c2c(Br)c(Br)c(Br)c(Br)c2C(=O)N1CCCCNc1ccnc2cc(Cl)ccc12`, for which the IC50 in the data set with Plasmodium falciparum was determined as 190 nM. As to `O=C1c2c(Br)c(Br)c(Br)c(Br)c2C(=O)N1CCCCCCNc1ccnc2cc(Cl)ccc12`, the 50% inhibitory concentration (IC50) is 29100 nM with J774 and 100 nM in the data set on Plasmodium falciparum. The selectivity ratio in data set [1] turned out to be 291. For `O=C1c2ccccc2C(=O)N1CCCCCCNc1ccnc2cc(Cl)ccc12`, the IC50 with J774 stood at 14300 nM; with Plasmodium falciparum, 110 nM. Moreover, the selectivity ratio in data set [1] turned out to be 130. In the case of `O=C1c2c(Cl)c(Cl)c(Cl)c(Cl)c2C(=O)N1CCNc1ccnc2cc(Cl)ccc12`, the IC50 in the data set on Plasmodium falciparum turned out to be 210 nM. With `O=C1c2c(Br)c(Br)c(Br)c(Br)c2C(=O)N1CCNc1ccnc2cc(Cl)ccc12`, in the data set with Plasmodium falciparum, the IC50 came out at 400 nM. The same measure, in the same setting: the same measure for `O=C1c2cccc(F)c2C(=O)N1CCCNc1ccnc2cc(Cl)ccc12`: 3960 nM. In the case of `O=C1c2cccc(F)c2C(=O)N1CCCCCCCCNc1ccnc2cc(Cl)ccc12`, the half-maximal inhibitory concentration (IC50) is 28200 nM with J774 and 120 nM in the data set with Plasmodium falciparum. Besides, the selectivity ratio in data set [1] turned out to be 235.

For `O=C1c2c(Br)c(Br)c(Br)c(Br)c2C(=O)N1CCCNc1ccnc2cc(Cl)ccc12`, the IC50 in the data set with Plasmodium falciparum is 3760 nM. On to `O=C1c2ccc(F)cc2C(=O)N1CCCNc1ccnc2cc(Cl)ccc12`, for which the half-inhibitory concentration (IC50) in the data set with Plasmodium falciparum was found to be 1190 nM. Take `O=C1c2ccccc2C(=O)N1CCCNc1ccnc2cc(Cl)ccc12`: the IC50 in the data set on Plasmodium falciparum worked out at 1510 nM. Turning to `O=C1c2cccc(F)c2C(=O)N1CCCCCCNc1ccnc2cc(Cl)ccc12`, in the data set with Plasmodium falciparum, the IC50 worked out at 240 nM.

On to `O=C1c2ccc(F)cc2C(=O)N1CCCCNc1ccnc2cc(Cl)ccc12`, for which the IC50 in the data set with Plasmodium falciparum was found to be 420 nM. On the same count and under the same terms, with `O=C1c2ccc(F)cc2C(=O)N1CCNc1ccnc2cc(Cl)ccc12` the figure was 4560 nM; with `O=C1c2c(Cl)c(Cl)c(Cl)c(Cl)c2C(=O)N1CCCNc1ccnc2cc(Cl)ccc12`, 570 nM.
